Test [1] can be described thus: inhibitors of TNFa-induced NFkB p65 translocation, primary screen, imaging, HUVEC, MLSMR starter and 10KST1 sets (AID 438).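 Also: compound added about 3h40 before a 20 min TNFalpha stimulation.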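 As to inhibition: signal is the nuclear over cytoplasmic p65 intensity ratio per well.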 Conditions: HUVEC TNFa-induced p65 nuclear translocation; cell count: measured here: nuclei count (cytotoxicity indicator), at 2.08 µM; inhibition: at 2 µM, stronger effect = higher value, 0% TNFa-plus-vehicle, 100% no-TNFa wells.
Test [2] can be described thus: inhibitors of mutant huntingtin aggregation, primary screen, imaging, exon1htt(103Q)mCFP cells, high-content imaging (AID 483;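 active = visual image review flags a hit and inhibition of aggregation exceeds 20%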;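 also: compound exposure lasted 3 days before fixation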;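 as to nuclei count: percent of the per-plate median nuclei count of sample wells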). Conditions: exon1htt(103Q)mCFP cell line, aggregate imaging, at 2 µM; inhibition of aggregation: stronger effect = higher value; nuclei count: measured here: cell count, toxicity.
Test [3] is described as follows: inhibitors of E-selectin induction by TNFa, primary screen, imaging, HUVEC, immunofluorescence, MLSMR starter and 10KST1 sets (AID 487;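 active = visually confirmed hit in the image check and inhibition above 20%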;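 as to inhibition: signal is fraction of cell area covered by stained E-selectin grains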;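 as to nuclei count: 100% = median nuclei count of all wells on the same plate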). The note with it: HUVEC TNFalpha-induced E-selectin immunofluorescence imaging, at 2 µM; inhibition: stronger effect = higher value; nuclei count: measured here: cell number, toxicity.
The target in test [4] is Voltage-gated potassium channel subunit beta-2 (Rattus norvegicus) (UniProt P62483). The test can be described thus: KvBeta enzyme negative modulators, primary screen, biochemical, NADPH fluorescence (AID 622;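 active = fluorescence slope higher than the sample average by over 3 SD, cut at about -0.22 in these data, passing the limit was not always enough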;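 also: slope of raw intensity against log time taken from 70 to 1610 s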). Conditions: recombinant KvBeta, 4-cyanobenzaldehyde reduction, at 10 µM, stronger effect = higher value.
Chain of Voltage-gated potassium channel subunit beta-2 (Rattus norvegicus) (P62483 whole entry, looked up): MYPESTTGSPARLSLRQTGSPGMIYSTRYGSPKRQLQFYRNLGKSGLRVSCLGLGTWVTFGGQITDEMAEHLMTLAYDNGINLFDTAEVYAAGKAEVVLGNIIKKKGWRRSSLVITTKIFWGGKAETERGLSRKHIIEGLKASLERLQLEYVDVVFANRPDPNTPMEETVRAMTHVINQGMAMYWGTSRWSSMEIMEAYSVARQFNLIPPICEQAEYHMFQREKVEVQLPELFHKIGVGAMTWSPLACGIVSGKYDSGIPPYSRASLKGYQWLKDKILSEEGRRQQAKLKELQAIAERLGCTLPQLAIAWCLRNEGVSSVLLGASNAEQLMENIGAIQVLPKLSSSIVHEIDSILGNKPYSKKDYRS
Test [5] has the same target. The test can be described thus: KvBeta positive modulators, primary screen, biochemical, NADPH fluorescence (AID 623;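 active = NADPH fluorescence slope more negative than the mean of all samples by about 3 SD, 99.7% confidence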;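 also: fluorescence intensity change per second fitted from 20 to 320 s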). The note with it: Recombinant KvBeta, NADPH fluorescence decrease slope, 10 min; at 10 µM; stronger effect = lower value.
The target of test [6] is Muscarinic acetylcholine receptor M4 (Homo sapiens) (UniProt P08173). The test can be described thus: compounds altering M4/GIRK thallium flux, either direction, primary screen, M4 allosteric agonist project, cell-based, HEK293 M4/GIRK, BTC-AM (AID 625;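 active = fluorescence slope after compound addition differing from the mean of all tested samples at 99.7% confidence, mostly higher but some lower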;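 also: thallium influx through GIRK channels coupled to M4 in HEK293 cells with BTC-AM dye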). Conditions: at 10 µM, actives lie on both sides. In a few lines: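 Material – HEK293 cells with M4 receptor and GIRK channels · Buffer or medium – pH 7.3 thallium assay buffer · Doses – one dose, 10 µM final · Timing – cells overnight at 37 °C, BTC-AM loading 1 h, reads 2 min total · Measured by – kinetic fluorescence with BTC-AM dye · Controls – carbachol and DMSO controls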
Chain of Muscarinic acetylcholine receptor M4 (Homo sapiens) (P08173 whole entry, looked up): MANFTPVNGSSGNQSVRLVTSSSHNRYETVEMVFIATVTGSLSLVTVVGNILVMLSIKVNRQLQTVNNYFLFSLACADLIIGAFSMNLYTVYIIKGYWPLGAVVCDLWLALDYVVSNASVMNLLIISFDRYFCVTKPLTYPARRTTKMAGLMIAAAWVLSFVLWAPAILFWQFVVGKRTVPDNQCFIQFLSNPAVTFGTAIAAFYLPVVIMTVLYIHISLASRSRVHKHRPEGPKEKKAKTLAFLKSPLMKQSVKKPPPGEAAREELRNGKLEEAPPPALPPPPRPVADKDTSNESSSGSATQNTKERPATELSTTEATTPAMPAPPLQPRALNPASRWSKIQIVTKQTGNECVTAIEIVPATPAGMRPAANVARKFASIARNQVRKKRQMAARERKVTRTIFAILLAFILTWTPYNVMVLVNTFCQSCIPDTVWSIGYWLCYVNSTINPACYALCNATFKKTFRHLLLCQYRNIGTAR

Test [7] can be described thus: inhibitors of Sendai virus-induced IRF3 signaling, primary screen, TLR/RLR signaling modifier project, cell-based, Sendai virus stimulus, luciferase, 10K MLSCN set (AID 602276;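 active = inhibition at or above 50% at 10 µM; inactive = inhibition below 50%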;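 also: firefly luciferase from ISG56 promoter only with Renilla not read in this screen; 0% = Sendai virus plus DMSO and 100% = medium plus DMSO without virus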). The note with it: HEK293 RL24 IRF3 luciferase reporter, at 10 µM, stronger effect = higher value. Background: In a reporter assay the amount or activity of a reporter protein is the signal.
Test [8] can be described thus: inhibitors of poly I:C-induced TLR3 signaling, primary screen, cell-based, poly I:C stimulus, luciferase, 10K MLSCN set (AID 602277;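 active = inhibition of the reporter signal at or above 50%; inactive = inhibition below 50%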). The note with it: HEK293-TLR3 RL24 IRF3 luciferase reporter, at 10 µM, stronger effect = higher value.

The structures appear in SMILES notation. The source made the active and inactive calls.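 The calls were made as follows, unless noted: active = inhibition above 20% together with a positive visual image hit; inconclusive = visual image hit but inhibition not above 20%; inactive = no visual image hit.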

For `CCOC(=O)c1sc(NS(=O)(=O)c2ccc(NC(C)=O)cc2)nc1C`, the cell count in test [1] worked out at 701. Further, the inhibition – broadly, the drop in the measured response relative to a control, in per cent – was -3.5% (inactive) in test [1], 1% (inactive) in test [3], 11.5% (inactive) in test [7] and 19.8% (inactive) in test [8]. Also, in test [2], the inhibition of aggregation is -10.1% (inactive). In addition, the nuclei count is 99.8% in test [2] and 94.9% in test [3]. For the same compound, the fluorescence slope in test [4] is -0.448 (inactive); in test [6], 0.00462 (inactive). In addition, in test [5], the NADPH fluorescence slope was 1.6e-05 (inactive).
As to `CCOC(=O)c1c(NC(=O)CSc2nc3c(c(=O)n(C)c(=O)n3C)n2C(C)C)sc(C)c1C`, the cell count in test [1] amounted to 547. Also, the inhibition was 1.2% (inactive) in test [1], 26.4% (inactive) in test [3], 18% (inactive) in test [7] and 20.6% (inactive) in test [8]. The inhibition of aggregation in test [2] is 17.1% (inactive). Further, the results for the nuclei count in test [2] and in test [3] were 110% and 82.3%, respectively. The fluorescence slope in test [4] is -0.564 (inactive); in test [6], 0.00617 (inactive). Further, in test [5], the NADPH fluorescence slope is -2.9e-05 (inactive).
On to `Cc1ccccc1-c1nc(CN2CCC(C(=O)NCCCN3CCCC3)CC2)c(C)o1`, for which, in test [1], the cell count was 223. Further, the inhibition in test [1] is 0% (inactive); in test [3], 25.4% (inactive); in test [7] it was -136% (inactive); in test [8], 56.5% (active). The inhibition of aggregation in test [2] is -91.5% (inactive). For the same compound, the nuclei count in test [2] was 101%; in test [3], 94.2%. Also, the fluorescence slope in test [4] was -0.553 (inactive); in test [6], 0.00435 (inactive). In test [5], the NADPH fluorescence slope was 7.2e-05 (inactive).
Take `CC(C)Oc1ccc(-c2nn(-c3ccccc3)cc2/C=c2\sc3ncnn3c2=O)cc1`: the cell count in test [1] came to 335. Moreover, the inhibition was -4.6% (inactive) in test [1], -335% (inactive) in test [3], -16.4% (inactive) in test [7] and -14.6% (inactive) in test [8]. For the same compound, the inhibition of aggregation in test [2] is 5.1% (inactive). For the same compound, the nuclei count in test [2] was determined as 88.3%; in test [3] it was 114%. Moreover, the fluorescence slope was -0.279 (inactive) in test [4] and 0.00832 (inactive) in test [6]. Also, the NADPH fluorescence slope in test [5] was 1e-05 (inactive).
Regarding `CCSc1nc(O)c(CC)c(=O)n1C(C)CC` (centres undefined), the cell count in test [1] was determined as 304. The inhibition in test [1] was 2.1% (inactive); in test [3], -56.3% (inactive); in test [7] it was -0.896% (inactive); in test [8], 4.86% (inactive). In addition, the inhibition of aggregation in test [2] is -3.7% (inactive). Besides, the nuclei count was found to be 112% in test [2] and 111% in test [3]. For the same compound, the fluorescence slope was -0.556 (inactive) in test [4] and 0.00478 (inactive) in test [6]. Also, the NADPH fluorescence slope in test [5] is -3.6e-05 (inactive).
Take `O=C(Cn1c(=O)[nH]c2ccsc2c1=O)N1CCN(c2ccc(F)cc2)CC1`: in test [1], the cell count came out at 654. Further, the inhibition in test [1] was -29.9% (inactive); in test [3], -34.1% (inactive); in test [7], 15.1% (inactive); in test [8] it was 21.3% (inactive). Further, the inhibition of aggregation in test [2] is -0.5% (inactive). For the same compound, the nuclei count in test [2] came to 106%; in test [3] it was 121%. For the same compound, the results for the fluorescence slope in test [4] and in test [6] were -0.451 (inactive) and 0.00533 (inactive), respectively. For the same compound, the NADPH fluorescence slope in test [5] was -3e-05 (inactive).
As to `CN(C)/C=C(\C#N)c1nc2ccccc2[nH]1`, the cell count in test [1] is 468. In addition, the inhibition in test [1] was 11.9% (inactive); in test [3] it was -7.3% (inactive); in test [7] it was -21.4% (inactive); in test [8], -44.6% (inactive). Also, the inhibition of aggregation in test [2] was -17.2% (inactive). The nuclei count is 67.1% in test [2] and 112% in test [3]. Moreover, the fluorescence slope in test [4] is -0.532 (inactive); in test [6] it was 0.00457 (inactive). In addition, the NADPH fluorescence slope in test [5] was -3.9e-05 (inactive).
In the case of `CCN(C(=O)c1cc2cc3ccc(C)cc3nc2o1)c1ccc(OC)cc1`, the cell count in test [1] is 225. In addition, the inhibition in test [1] was -1.3% (inactive); in test [3], -11% (inactive); in test [7], -25.1% (inactive); in test [8], -79.8% (inactive). In addition, in test [2], the inhibition of aggregation was 0.1% (inactive). Moreover, the nuclei count turned out to be 107% in test [2] and 106% in test [3]. Also, the results for the fluorescence slope in test [4] and in test [6] were -0.431 (inactive) and 0.00704 (inactive), respectively. Besides, the NADPH fluorescence slope in test [5] was -1.6e-05 (inactive).
With `CCn1ncc(C2=NOC(C(=O)NCc3ccccc3)C2)c1C` (centres undefined), the cell count in test [1] is 309. Moreover, the inhibition is -20.8% (inactive) in test [1], -53.2% (inactive) in test [3], 17.4% (inactive) in test [7] and 73.3% (active) in test [8]. The inhibition of aggregation in test [2] is -64.1% (inactive). In addition, the nuclei count in test [2] amounted to 2.2%; in test [3], 105%. Besides, the figures for the fluorescence slope in test [4] and in test [6] were -0.446 (inactive) and 0.00637 (inactive), respectively. Besides, the NADPH fluorescence slope in test [5] is 3.3e-05 (inactive).
On to `COc1ccccc1CN1C(=O)CCC1(C)C(=O)NC1CCCCCC1` (centres undefined), for which the cell count in test [1] worked out at 452. The inhibition is 5.3% (inactive) in test [1], -184% (inactive) in test [3], 0.126% (inactive) in test [7] and 9.28% (inactive) in test [8]. In test [2], the inhibition of aggregation is 14.8% (inactive). The nuclei count in test [2] amounted to 63.8%; in test [3], 115%. Besides, the fluorescence slope is -0.44 (inactive) in test [4] and 0.00525 (inactive) in test [6]. In addition, the NADPH fluorescence slope in test [5] was 0.000132 (inactive).
For `COc1ccc(C2CC(=O)c3c(C)nc(N4CCN(c5ccccc5)CC4)nc3C2)cc1` (centres undefined), the cell count in test [1] worked out at 598. Also, the inhibition in test [1] is 5.6% (inactive); in test [3], 29.4% (inactive); in test [7], 8.81% (inactive); in test [8], -8.5% (inactive). The inhibition of aggregation in test [2] was -5.3% (inactive). The nuclei count in test [2] was 109%; in test [3], 108%. In addition, the figures for the fluorescence slope in test [4] and in test [6] were -0.574 (inactive) and 0.00457 (inactive), respectively. For the same compound, the NADPH fluorescence slope in test [5] is -4.7e-05 (inactive).
Regarding `CSc1nnc(-c2nnc(SC)n2-c2ccccc2)n1-c1ccccc1`, the cell count in test [1] came out at 879. In addition, the inhibition was -9.3% (inactive) in test [1], -143% (inactive) in test [3], 9.27% (inactive) in test [7] and 27.2% (inactive) in test [8]. In test [2], the inhibition of aggregation is -8% (inactive). Besides, the results for the nuclei count in test [2] and in test [3] were 109% and 123%, respectively. Moreover, the fluorescence slope in test [4] is -0.532 (inactive); in test [6] it was 0.00464 (inactive). The NADPH fluorescence slope in test [5] is -2.1e-05 (inactive).
On to `CCCSc1nc2c(c(=O)[nH]c(=O)n2C)n1CCc1ccccc1`, for which the cell count in test [1] came out at 413. For the same compound, the inhibition is 11.9% (inactive) in test [1], -76.3% (inactive) in test [3], 17.9% (inactive) in test [7] and 4.39% (inactive) in test [8]. Further, the inhibition of aggregation in test [2] is 0.6% (inactive). Also, the figures for the nuclei count in test [2] and in test [3] were 107% and 110%, respectively. Further, the fluorescence slope is -0.507 (inactive) in test [4] and 0.00465 (inactive) in test [6]. For the same compound, the NADPH fluorescence slope in test [5] was -3.4e-05 (inactive).
With `Cc1ccc(-c2cc(C(=O)NCc3ccc4c(c3)OCO4)no2)cc1`, the cell count in test [1] was 382. The inhibition in test [1] is 0.3% (inactive); in test [3] it was 17% (inactive); in test [7], -10.4% (inactive); in test [8], -26.2% (inactive). Also, the inhibition of aggregation in test [2] is 8.6% (inactive). Also, the values for the nuclei count in test [2] and in test [3] were 92.9% and 101%, respectively. For the same compound, the fluorescence slope is -0.315 (inactive) in test [4] and 0.00532 (inactive) in test [6]. In addition, the NADPH fluorescence slope in test [5] is -6.4e-05 (inactive).

The values are drawn from PubChem BioAssay.
